Active and inactive are the calls of the source. No cut-off for these calls is given here. Positions of bridges follow the written chain, without caps; N, C: chain ends. Non-standard residues stand in square brackets, D forms with d. Residues, ends and D or L forms follow the SMILES beside them. ξ: configuration not given here. S5 = C=CCCC[C@](C)(N)C(=O)O; Orn = NCCC[C@H](N)C(=O)O; ξK = NCCCCC(N)C(=O)O; ξA = CC(N)C(=O)O
Assays:
[1] = biological target: T1, Proprotein convertase subtilisin/kexin type 9 (Homo sapiens, UniProt Q8NBP7); assay: Binding affinity to human PCSK9 by surface plasmon resonance
T1 sequence (Q8NBP7 31-152 limits assumed): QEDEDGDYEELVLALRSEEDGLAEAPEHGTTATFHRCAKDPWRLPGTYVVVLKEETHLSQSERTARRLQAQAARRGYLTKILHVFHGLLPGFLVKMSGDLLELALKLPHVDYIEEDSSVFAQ
T1 sequence (Q8NBP7 153-692 limits assumed): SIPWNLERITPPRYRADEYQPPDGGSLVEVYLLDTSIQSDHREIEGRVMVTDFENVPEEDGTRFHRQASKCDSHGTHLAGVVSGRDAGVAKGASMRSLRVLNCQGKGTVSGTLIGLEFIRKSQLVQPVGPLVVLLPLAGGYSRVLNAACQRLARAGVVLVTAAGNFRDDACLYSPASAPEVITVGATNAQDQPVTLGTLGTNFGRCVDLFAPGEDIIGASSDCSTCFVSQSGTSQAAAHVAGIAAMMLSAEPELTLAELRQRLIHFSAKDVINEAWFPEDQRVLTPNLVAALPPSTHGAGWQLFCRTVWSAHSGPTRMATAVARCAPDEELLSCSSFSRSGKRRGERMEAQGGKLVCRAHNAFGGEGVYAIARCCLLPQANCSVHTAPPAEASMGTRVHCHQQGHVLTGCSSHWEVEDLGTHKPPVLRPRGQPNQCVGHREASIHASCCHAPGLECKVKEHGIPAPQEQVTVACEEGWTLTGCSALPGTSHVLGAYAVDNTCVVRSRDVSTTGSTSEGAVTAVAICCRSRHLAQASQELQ
Method in brief: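 Recombinant human His-tagged PCSK9 (Gln31–Gln692, HEK293-expressed) at 14 µg/mL amine-coupled onto Ni-NTA chip, ~1000–4000 RU. Buffer 25 mM Tris-HCl, 5 mM CaCl2, 100 mM NaCl, 0.01% P20, pH 7.5, 5% DMSO in running buffer. 25°C. Double-referenced sensorgrams; KD from steady-state equilibrium responses fit to a 4-parameter model, or kinetics fit 1:1.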

HepG2 = assay: Cytotoxicity against human HepG2 cells assessed as reduction in cell viability at 0.4 to 10 uM for 48 hrs by SRB assay; format: toxicity, cell-based; settings: hepg2, 48 h, dose 0.4-10 µM
Method in brief: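 HepG2 cells seeded 2000/well 24 h before treatment. Compounds at 0.4, 1.1, 3.3 and 10 µM in DMEM, 48 h at 37°C. SRB staining 30 min at 37°C, dye dissolved in 10 mM Tris base, absorbance at 560 nm. Triplicate wells averaged and normalized to untreated cells.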

[2] = Reversal of LDL uptake in human HepG2 cells at 10 uM for 2 hrs preincubation with PCSK9 followed by LDL addition and measured after 4 hrs by fluorimetry method relative to control; format: functional; settings: time 6 hrs
Method in brief: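 HepG2 cells seeded 40000/well, serum-starved 24 h in DMEM with 5% LPDS. Human His-PCSK9 (20–50 nM) preincubated 30–60 min at room temperature ± compounds (10 µM to 0.0001 µM, 0.1% DMSO). Cells then exposed 2 h at 37°C. LDL-BODIPY added to 10 µg/mL final for 4 h. Fluorescence read at ex 480/em 520 nm. Expressed as % maximal LDL-BODIPY incorporation; EC50 by non-linear fit.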

[3] = Effect on mast cell degranulation in human LAD2 cells assessed as CCL3 release measured after 2 hrs by Luminex bead based assay; format: functional
Method in brief: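 LAD2 human mast cells in StemPro 34 medium, 0.2×10^6 cells/well. Supernatant CCL3 quantified by Luminex magnetic bead kit.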

[4] = biological target: T1, Proprotein convertase subtilisin/kexin type 9; assay: Binding affinity to human PCSK9

CC(=O)N[C@H](C(=O)N[C@H](C(=O)N[C@@H](Cc1ccccc1)C(=O)N[C@H](C(=O)N[C@@H](CO)C(=O)N[C@@H](Cc1c[nH]c2ccccc12)C(=O)N[C@H]1CCCCNC(=O)C[C@@H](C(=O)N[C@@H](Cc2c[nH]c3ccccc23)C(=O)N[C@H](C(=O)N[C@@H](CCCCN)C(=O)N[C@@H](CCCCN)C(=O)N[C@@H](C)C(=O)N[C@@H](CCCCN)C(=O)N[C@@H](CCCCN)C(=O)N[C@H](CCCCN)C(N)=O)C(C)C)NC(=O)[C@H](CC(C)C)NC(=O)[C@H](Cc2ccc(O)cc2)NC(=O)[C@H](CCC(=O)O)NC1=O)[C@@H](C)O)C(C)C)[C@@H](C)O
Kd [1]: 133 nM

CC(=O)N[C@@H](Cc1cnc[nH]1)C(=O)N[C@H](C(=O)N[C@@H](Cc1ccccc1)C(=O)N[C@@H](CC(N)=O)C(=O)N[C@@H](CO)C(=O)N[C@@H](Cc1c[nH]c2ccccc12)C(=O)N[C@@H](CCC(=O)O)C(=O)N[C@@H](CCC(=O)O)C(=O)N[C@@H](Cc1ccc(O)cc1)C(=O)N[C@@H](CC(C)C)C(=O)N[C@@H](CC(=O)O)C(=O)N[C@@H](Cc1c[nH]c2ccccc12)C(=O)N[C@H](C(=O)NC(CCCCN)C(=O)NC(CCCCN)C(=O)NC(CCCCN)C(N)=O)C(C)C)C(C)C (some centres not stated) (Ac-HVFNSWEEYLDWV[ξK][ξK][ξK]-NH2)
Activity (HepG2): Non-Toxic
Kd [1]: 1100 nM

CC(=O)N[C@@H](Cc1cnc[nH]1)C(=O)N[C@H](C(=O)N[C@@H](Cc1ccccc1)C(=O)N[C@@H](CC(N)=O)C(=O)N[C@@H](CO)C(=O)N[C@@H](Cc1c[nH]c2ccccc12)C(=O)N[C@H]1CCCCNC(=O)C[C@@H](C(=O)N[C@@H](Cc2c[nH]c3ccccc23)C(=O)N[C@H](C(N)=O)C(C)C)NC(=O)[C@H](CC(C)C)NC(=O)[C@H](Cc2ccc(O)cc2)NC(=O)[C@H](CCC(=O)O)NC1=O)C(C)C (Ac-HVFNSWKEYLDWV-NH2; lactam 7-11)
Activity (HepG2): Non-Toxic
Kd [1]: 5300 nM

CC(=O)N[C@@H](Cc1cnc[nH]1)C(=O)N[C@H](C(=O)N[C@@H](Cc1ccccc1)C(=O)N[C@@H](CC(N)=O)C(=O)N[C@@H](CO)C(=O)N[C@@H](Cc1c[nH]c2ccccc12)C(=O)N[C@H]1CCCCNC(=O)C[C@@H](C(=O)N[C@@H](Cc2c[nH]c3ccccc23)C(=O)N[C@H](C(=O)N[C@@H](CCCCN)C(=O)N[C@@H](CCCCN)C(=O)N[C@@H](CCCCN)C(=O)N[C@@H](CCCCN)C(=O)N[C@@H](CCCCN)C(=O)N[C@@H](CCCCN)C(N)=O)C(C)C)NC(=O)[C@H](CC(C)C)NC(=O)[C@H](Cc2ccc(O)cc2)NC(=O)[C@H](CCC(=O)O)NC1=O)C(C)C (Ac-HVFNSWKEYLDWVKKKKKK-NH2; lactam 7-11)
Activity (HepG2): Non-Toxic
Kd [1]: 19 nM

CC(=O)N[C@@H](Cc1cnc[nH]1)C(=O)N[C@H](C(=O)N[C@@H](Cc1ccccc1)C(=O)N[C@@H](CC(N)=O)C(=O)N[C@@H](CO)C(=O)N[C@@H](Cc1c[nH]c2ccccc12)C(=O)N[C@H]1CCCCNC(=O)C[C@@H](C(=O)N[C@@H](Cc2c[nH]c3ccccc23)C(=O)N[C@H](C(=O)NC(CCCCN)C(=O)NC(CCCCN)C(=O)NC(CCCCN)C(N)=O)C(C)C)NC(=O)[C@H](CC(C)C)NC(=O)[C@H](Cc2ccc(O)cc2)NC(=O)[C@H](CCC(=O)O)NC1=O)C(C)C (some centres not stated) (Ac-HVFNSWKEYLDWV[ξK][ξK][ξK]-NH2; lactam 7-11)
Activity (HepG2): Non-Toxic
Kd [1]: 757 nM

CC(=O)N[C@@H](Cc1cnc[nH]1)C(=O)N[C@H](C(=O)N[C@@H](Cc1ccccc1)C(=O)N[C@@H](CCCNC(=N)N)C(=O)N[C@@H](CO)C(=O)N[C@@H](Cc1c[nH]c2ccccc12)C(=O)N[C@@]1(C)CCC/C=C\CCC[C@@](C)(C(=O)N[C@@H](Cc2c[nH]c3ccccc23)C(=O)N[C@H](C(=O)N[C@@H](CCCCN)C(=O)N[C@@H](CCCCN)C(=O)N[C@@H](CCCCN)C(=O)N[C@@H](CCCCN)C(=O)N[C@@H](CCCCN)C(=O)N[C@@H](CCCCN)C(N)=O)C(C)C)NC(=O)[C@H](CC(C)C)NC(=O)[C@H](Cc2ccc(O)cc2)NC(=O)[C@H](CCC(=O)O)NC1=O)C(C)C (Ac-HVFRSW[S5]EYL[S5]WVKKKKKK-NH2; staple (Z) 7-11)
Activity (HepG2): Non-Toxic
Kd [1]: 7 nM

CC(=O)N[C@@H](Cc1cnc[nH]1)C(=O)N[C@H](C(=O)N[C@@H](Cc1ccccc1)C(=O)N[C@@H](CCCN)C(=O)N[C@@H](CO)C(=O)N[C@@H](Cc1c[nH]c2ccccc12)C(=O)N[C@@H](CCC(=O)O)C(=O)N[C@@H](CCC(=O)O)C(=O)N[C@@H](Cc1ccc(O)cc1)C(=O)N[C@@H](CC(C)C)C(=O)N[C@@H](CC(=O)O)C(=O)N[C@@H](Cc1c[nH]c2ccccc12)C(=O)N[C@H](C(N)=O)C(C)C)C(C)C (Ac-HVF[Orn]SWEEYLDWV-NH2)
Activity (HepG2): Non-Toxic
Kd [1]: 1100 nM

CC(=O)N[C@H](C(=O)N[C@H](C(=O)N[C@@H](Cc1ccccc1)C(=O)N[C@H](C(=O)N[C@@H](CO)C(=O)N[C@@H](Cc1c[nH]c2ccccc12)C(=O)N[C@@H](CCC(=O)O)C(=O)N[C@@H](CCC(=O)O)C(=O)N[C@@H](Cc1ccc(O)cc1)C(=O)N[C@@H](CC(C)C)C(=O)NC(C)C(=O)N[C@@H](Cc1c[nH]c2ccccc12)C(=O)N[C@H](C(=O)N[C@@H](CCCCN)C(=O)N[C@@H](CCCCN)C(=O)N[C@@H](CCCCN)C(=O)N[C@@H](CCCCN)C(=O)N[C@@H](CCCCN)C(=O)N[C@@H](CCCCN)C(N)=O)C(C)C)[C@@H](C)O)C(C)C)[C@@H](C)O (some centres not stated) (Ac-TVFTSWEEYL[ξA]WVKKKKKK-NH2)
Kd [1]: 72.5 nM

CC(=O)N[C@H](C(=O)N[C@H](C(=O)N[C@@H](Cc1ccccc1)C(=O)N[C@H](C(=O)N[C@@H](CO)C(=O)N[C@@H](Cc1c[nH]c2ccccc12)C(=O)N[C@H]1CCCCNC(=O)C[C@@H](C(=O)N[C@@H](Cc2c[nH]c3ccccc23)C(=O)N[C@H](C(N)=O)C(C)C)NC(=O)[C@H](CC(C)C)NC(=O)[C@H](Cc2ccc(O)cc2)NC(=O)[C@H](CCC(=O)O)NC1=O)[C@@H](C)O)C(C)C)[C@@H](C)O (Ac-TVFTSWKEYLDWV-NH2; lactam 7-11)
Activity (HepG2): Non-Toxic
Activity [2]: 52%
Kd [1]: 3900 nM
EC50 ([3]; Homo sapiens, LAD2, 2 h): > 5000 nM
Emax ([3]; time 2 hrs): 716.6 pg/mL

CC(=O)N[C@H](C(=O)N[C@H](C(=O)N[C@@H](Cc1ccccc1)C(=O)N[C@H](C(=O)N[C@@H](CO)C(=O)N[C@@H](Cc1c[nH]c2ccccc12)C(=O)N[C@H]1CCCCNC(=O)C[C@@H](C(=O)N[C@@H](Cc2c[nH]c3ccccc23)C(=O)N[C@H](C(=O)N[C@@H](CCCCN)C(=O)N[C@@H](CCCCN)C(=O)N[C@@H](CCCCN)C(N)=O)C(C)C)NC(=O)[C@H](CC(C)C)NC(=O)[C@H](Cc2ccc(O)cc2)NC(=O)[C@H](CCC(=O)O)NC1=O)[C@@H](C)O)C(C)C)[C@@H](C)O (Ac-TVFTSWKEYLDWVKKK-NH2; lactam 7-11)
Activity (HepG2): Non-Toxic
Kd [1]: 1000 nM

CC(=O)N[C@H](C(=O)N[C@H](C(=O)N[C@@H](Cc1ccccc1)C(=O)N[C@H](C(=O)N[C@@H](CO)C(=O)N[C@@H](Cc1c[nH]c2ccccc12)C(=O)N[C@H]1CCCCNC(=O)C[C@@H](C(=O)N[C@@H](Cc2c[nH]c3ccccc23)C(=O)N[C@H](C(=O)N[C@@H](CCCCN)C(=O)N[C@@H](CCCCN)C(=O)N[C@@H](CCCCN)C(=O)N[C@@H](CCCCN)C(=O)N[C@@H](CCCCN)C(=O)N[C@@H](CCCCN)C(N)=O)C(C)C)NC(=O)[C@H](CC(C)C)NC(=O)[C@H](Cc2ccc(O)cc2)NC(=O)[C@H](CCC(=O)O)NC1=O)[C@@H](C)O)C(C)C)[C@@H](C)O (Ac-TVFTSWKEYLDWVKKKKKK-NH2; lactam 7-11)
Activity (HepG2): Non-Toxic
Kd [1]: 25 nM

CC(=O)N[C@H](C(=O)N[C@H](C(=O)N[C@@H](Cc1ccccc1)C(=O)N[C@H](C(=O)N[C@@H](CO)C(=O)N[C@@H](Cc1c[nH]c2ccccc12)C(=O)N[C@@]1(C)CCC/C=C\CCC[C@@](C)(C(=O)N[C@@H](Cc2c[nH]c3ccccc23)C(=O)N[C@H](C(N)=O)C(C)C)NC(=O)[C@H](CC(C)C)NC(=O)[C@H](Cc2ccc(O)cc2)NC(=O)[C@H](CCC(=O)O)NC1=O)[C@@H](C)O)C(C)C)[C@@H](C)O (Ac-TVFTSW[S5]EYL[S5]WV-NH2; staple (Z) 7-11)
Activity (HepG2): Non-Toxic
Activity [2]: 42.7%
Kd [1]: 6500 nM

Ac-HVCNSWEEYLDWV-NH2
Activity (HepG2): Non-Toxic
Activity [1]: inactive

Ac-HVFKSWEEYLDWV-NH2
Activity (HepG2): Non-Toxic
Kd [1]: 1200 nM

Ac-HVFNSWEEYLDWV-NH2
Activity (HepG2): Non-Toxic
Activity [2]: 62.4%
Kd [1]: 3900 nM

Ac-HVFRSWEEYLDWV-NH2
Activity (HepG2): Non-Toxic
Kd [1]: 865 nM

Ac-TVATSWEEYLDWV-NH2
Activity [1]: inactive

Ac-TVFTSWAEYLDWV-NH2
Activity (HepG2): Non-Toxic
Kd [1]: 7000 nM

Ac-TVFTSWEEALDWV-NH2
Activity (HepG2): Non-Toxic

Ac-TVFTSWEEYLAWV-NH2
Kd [1]: 8600 nM

Ac-TVFTSWEEYLDWVKKK-NH2
Activity (HepG2): Non-Toxic
Activity [2]: 72.3%
Kd [1]: 1600 nM
Kd [4]: 1600 nM

Ac-TVFTSWEEYLDWVKKKKKK-NH2
Activity (HepG2): Non-Toxic
Kd [1]: 424 nM
Kd [4]: 424 nM

Reference: ChEMBL document CHEMBL5038602, “Potent Lys Patch-Containing Stapled Peptides Targeting PCSK9” (J Med Chem, 2021)
